Published values pooled from the literature.
Lines come from different studies, so protocols differ.
Kir1 channel protein: Kir1 channel protein (Aedes aegypti, UniProt L0EQS9)
HTR5A: 5-hydroxytryptamine receptor 5A (HTR5A, Homo sapiens, UniProt P47898)
DRD4: D(4) dopamine receptor (DRD4, Homo sapiens, UniProt P21917)
PIK3CD: Phosphatidylinositol 4,5-bisphosphate 3-kinase catalytic subunit delta isoform (PIK3CD, Homo sapiens, UniProt O00329)

Structure (SMILES)	target	test	conditions	endpoint	value
O=S(=O)(c1ccc(F)cc1)N1CCN(c2ccnc(NCc3ccncc3)c2)CC1	Kir1 channel protein	ion flux, inhibitor	–	IC50	4000 to 9000 nM
CN1CCN(c2ccc(Nc3ncc4cc(C#N)c(=O)n(C5CCCC5)c4n3)cc2)CC1	Calcium/calmodulin-dependent protein kinase type 1 (CAMK1, Homo sapiens, UniProt Q14012)	enzyme activity, inhibitor	–	IC50	> 10000 nM
CS(=O)(=O)C1(CNCc2cccc3cccnc23)CC1	HTR5A	ligand displacement, radioligand	–	Ki	41.7 nM
C=CC(=O)Nc1cc(Nc2nccc(Nc3cc(Cl)c(F)cc3C(C)(C)O)n2)c(OC)cc1N1CC[C@@H](N(C)C)C1	Receptor tyrosine-protein kinase erbB-4 (ERBB4, Homo sapiens, UniProt Q15303)	enzyme activity, inhibitor	with preincubation	IC50	704 nM
Nc1nc2c(ncn2[C@@H]2O[C@H](COP(=O)(O)OP(=O)(O)O)[C@@H](OP(=O)(O)OP(=O)(O)O)[C@H]2O)c(=O)[nH]1	cmk (Escherichia coli, UniProt P0A6I0)	binding, ITC	–	Kd	79000 nM
COc1ccc2c(c1)C(=O)N(CCN1CCN(c3ccccc3OC)CC1)C2	DRD4	ligand displacement, radioligand	–	Ki	191 nM
C=CC(=O)N1CCC(C(=O)N(C)CC(=O)N2CCN(c3nc(-c4cnc(N)nc4C(F)F)nc(N4CCOCC4)n3)CC2)CC1	PIK3CD	binding, competition with immobilised ligand	–	Kd	2.2 nM
CCn1c(-c2nc3cc(C(=O)N4CCC[C@@H](N)C4)cc(OC)c3n2C)cc2cccnc21	Nuclear receptor subfamily 1 group I member 2 (NR1I2, Homo sapiens, UniProt O75469)	reporter gene, agonist, luciferase	–	EC50	> 50100 nM
O=S(=O)(c1ccc(Cl)cc1)N1CCN(c2ccc(C(F)(F)F)c(NCc3ccncc3)c2)CC1	Kir1 channel protein	ion flux, inhibitor	–	IC50	4000 to 9000 nM
CC1=C(O)C(=O)OC1C (stereo not drawn)	OR8D1 (Homo sapiens, UniProt Q8WZ84, del306-308)	cAMP, agonist, luciferase	–	EC50	4500 nM
CC(C)=CCC/C(C)=C/CC/C(C)=C/CSc1ccccc1C(=O)O	Squalene synthase (Homo sapiens, UniProt P37268)	enzyme activity, inhibitor	–	Ki	370 nM
COc1ccc(-c2nsc(NC(=O)[C@@H]3C[C@H]3C)c2C)cc1	Metabotropic glutamate receptor 8 (GRM8, Homo sapiens, UniProt O00222)	calcium signal, agonist	–	EC50	> 25000 nM
CS(=O)(=O)N1CCN(c2ccc([N+](=O)[O-])c(NCc3cccnc3)c2)CC1	Kir1 channel protein	ion flux, inhibitor	–	IC50	44000 nM
COc1ccc(CCC2=NCCN2CCc2ccccc2)cc1	DRD4	ligand displacement, radioligand	–	Ki	501 nM
CC(=O)N[C@@H](Cc1ccccc1)C(=O)N1CCC[C@H]1C(=O)N1CCC[C@H]1C(=O)N1CCC[C@H]1C(=O)N1CCC[C@H]1C(=O)O	Vasodilator-stimulated phosphoprotein (VASP, Homo sapiens, UniProt P50552)	binding, fluorescence	–	Kd	800000 nM
O=[N+]([O-])c1ccc(N2CCN(S(=O)(=O)c3ccc(F)cc3)CC2)cc1NCc1cccnc1	Kir1 channel protein	ion current, inhibitor, patch clamp	–	IC50	57 nM
Clc1ccc(CNC[C@H]2CCn3ccnc3C2)c2ncccc12	HTR5A	ligand displacement, radioligand	–	Ki	3240 nM
CC[C@@H]1C(=O)OC[C@@H]1Cc1cncn1C	Cytochrome P450 2E1 (CYP2E1, Homo sapiens, UniProt P05181)	enzyme activity, inhibitor	10 min, pH 6.8	Ki	765000 nM
CCC(=O)N1CCC(C(=O)N(C)CC(=O)N2CCN(c3nc(-c4cnc(N)nc4C(F)F)nc(N4CCOCC4)n3)CC2)CC1	PIK3CD	binding, competition with immobilised ligand	–	Kd	4.9 nM
CC(C)c1nc2cc(OCCCCN3CCN(c4cccc5c4OCCO5)CC3)ccc2s1	HTR5A	ligand displacement, radioligand	–	Ki	330 nM
O=C1c2ccccc2CCN1CCCCN1CCN(c2ccccn2)CC1	DRD4	ligand displacement, radioligand	–	Ki	14.5 nM
Cc1cnc(-c2ccc(-c3ccc(NC(=O)Nc4c(F)cc(F)cc4F)cc3F)c3c2C(=O)NC3)[nH]1	Mast/stem cell growth factor receptor Kit (KIT, Homo sapiens, UniProt P10721)	binding, competition with immobilised ligand	–	Kd	0.8 nM
COc1ccc(F)cc1C(=O)NCc1ccc(-c2nn([C@@H](C)C(F)(F)F)c(N)c2C(N)=O)cc1	Tyrosine-protein kinase BTK (BTK, Homo sapiens, UniProt Q06187, C481R)	phosphorylation in cells, inhibitor	–	IC50	12.6 nM
CCN(CC)c1ccc(C2Nc3ccc(C(=O)c4ccccc4)cc3NC3=C2C(=O)CC(C)(C)C3)cc1 (stereo not drawn)	HTR5A	cell-free assay, radioligand	–	Ki	7960 nM
